From ChEMBL document CHEMBL5252546, “Salutaxel, a Conjugate of Docetaxel and a Muramyl Dipeptide (MDP) Analogue, Acts as Multifunctional Prodrug That Inhibits Tumor Growth and Metastasis” (J Med Chem, 2018) come the findings set out here.

Series [1] is described as follows: Tmax in mouse plasma implanted with mouse 4T1 cells at 10 mg/kg,iv measured upto 72 hrs. Format: ADME, organism-based.
Series [2] is described as follows: Drug metabolism in rat feces assessed as metabolite docetaxel formation at 4 mg/kg,iv measured after 24 hrs. The format is ADME, organism-based. The settings on record: in vivo.
The nature of series [3]: Drug concentration in plasma of rat assessed as docetaxel concentration at 2 to 8 mg/kg,iv measured upto 24 hrs. The format is ADME, organism-based. The following applies: in vivo, dose 2-8 mg/kg. The procedure, abridged: (§1)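 Rats were given a single iv injection at 2, 4 or 8 mg/kg. Plasma parent drug and released docetaxel were followed over time. Cmax, Tmax, AUC, MRT, t1/2, CL and Vss were reported for males, females and all animals combined.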

The nature of series [4]: Volume of distribution at steady state in female rat at 8 mg/kg,iv measured upto 24 hrs. The settings on record: in vivo, read-out: Vdss. The format is ADME, organism-based.
A short description of series [5]: Volume of distribution at steady state in female rat at 2 mg/kg,iv measured upto 24 hrs. The following applies: in vivo, read-out: Vdss. The format is ADME, organism-based.
A short description of series [6]: Half life in male rat at 2 mg/kg,iv measured upto 24 hrs. The settings on record: in vivo. The format is ADME, organism-based.
Series [7] in a line: AUC (0-t) in Beagle dog at 2 mg/kg,iv measured upto 24 hrs. Format: ADME, organism-based, Canis lupus familiaris. Also on record: time < 24 hrs, dose 2 mg/kg, route iv. The following applies: in vivo. The procedure, abridged:
(§2)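 Single iv dose: rats 2, 4 or 8 mg/kg by intravenous injection; Beagle dogs 1, 2 or 4 mg/kg by intravenous infusion. Plasma concentration–time data were analysed by sex and pooled. Reported parameters: Cmax, Tmax, AUC0−t, AUC0−∞, MRT0−∞, t1/2, CL, Vss, given as mean ± SD.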

The nature of series [8]: AUC (0-t) in female Beagle dog at 2 mg/kg,iv measured upto 24 hrs. Details: dose 2 mg/kg, time < 24 hrs, route iv. The following applies: in vivo. Format: ADME, organism-based, Canis lupus familiaris. Put shortly:
as §2

Series [9] in a line: AUC (0-t) in male Beagle dog at 1 mg/kg,iv measured upto 24 hrs. Format: ADME, organism-based, Canis lupus familiaris. Also on record: dose 1 mg/kg, time < 24 hrs, route iv. The following applies: in vivo. The procedure, abridged:
as §2

Series [10] can be described thus: AUC (0-t) in male rat at 2 mg/kg,iv measured upto 24 hrs. The format is ADME, organism-based. Details: time < 24 hrs, dose 2 mg/kg, route iv. The following applies: in vivo. Put shortly:
as §2

Series [11] in a line: Tmax in rat at 8 mg/kg,iv measured upto 24 hrs. Format: ADME, organism-based. The settings on record: in vivo.
A short description of series [12]: Tmax in male Beagle dog at 1 mg/kg,iv measured upto 24 hrs. Format: ADME, organism-based, Canis lupus familiaris. The following applies: in vivo.
Series [13] can be described thus: Cmax in female rat at 4 mg/kg,iv measured upto 24 hrs. The format is ADME, organism-based. Also on record: time < 24 hrs, dose 4 mg/kg, route iv. The following applies: in vivo. The procedure, abridged: as §1
Series [14] is described as follows: Cmax in rat at 4 mg/kg,iv measured upto 24 hrs. Details: dose 4 mg/kg, time < 24 hrs, route iv. The following applies: in vivo. The format is ADME, organism-based. The procedure, abridged:
as §1

The nature of series [15]: Cmax in male rat at 8 mg/kg,iv measured upto 24 hrs. The following applies: in vivo. Also on record: time < 24 hrs, dose 8 mg/kg, route iv. The format is ADME, organism-based. Put shortly: as §1
Series [16] in a line: Cmax in female Beagle dog at 4 mg/kg,iv measured upto 24 hrs. The format is ADME, organism-based, Canis lupus familiaris. Also on record: time < 24 hrs, dose 4 mg/kg, route iv. The following applies: in vivo. The procedure, abridged:
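Beagle dogs were given a single iv infusion at 1, 2 or 4 mg/kg. Plasma parent drug and released docetaxel were followed over time. Cmax, Tmax, AUC, MRT, t1/2, CL and Vss were reported by sex and for all dogs combined.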

The subject of series [17] is 4T1. Nature of the series: Synergistic antitumor activity against mouse 4T1 cells xenografted with BALB/c mouse assessed as decrease in tumor volume at 10 mg/kg,iv administrated in combination with doxorubicin once per week for 4 weeks. The format is functional, organism-based.
Series [18] can be described thus: Toxicity in BALB/c mouse xenografted with human A549/Taxol cells assessed as side effects at 10 mg/kg,iv administrated once per week for 3 weeks. Format: organism-based, A549/TR. The following applies: in vivo, 504 h. On the technique in general: A xenograft is tissue or cells of one species grown in another, often human tumour cells in immunodeficient mice.
In series [19] the test system is MDA-MB-231. Nature of the series: Antitumor activity against human MDA-MB-231 cells xenografted with BALB/c mouse assessed as inhibition of tumor growth at 10 mg/kg,iv administrated once per week for 3 weeks. The format is functional, organism-based. The procedure, abridged:
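BALB/c nu/nu mice given subcutaneous human tumour cells in the right flank; dosing began at about 100–120 mm3 mean volume; iv once weekly for 3 weeks, with equimolar parent drug as positive control; tumour volume and weight measured; n = 8, mean ± SEM, ANOVA and Student's t test.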

For series [20], the target named is Cytochrome P450 1A (Homo sapiens, UniProt P04798+P05177). Nature of the series: Inhibition of CYP1A in human liver microsomes using probe substrate at 0.1 to 100 uM in presence of NADPH. Format: ADME, Microsome. The settings on record: dose 0.1-100 µM. Background: Liver microsomes are vesicles of endoplasmic reticulum, rich in cytochrome P450 enzymes.
The nature of series [21]: Drug metabolism in dog hepatocytes assessed as docetaxel metabolite formation at 20 uM incubated for 180 mins. The following applies: 3 h. Format: ADME, cell-based, Canis lupus familiaris, Hepatocyte.
Series [22] in a line: Stability in human plasma assessed as compound remaining at 1 uM incubated for 6 hrs. Format: ADME, cell-free.
Series [23] concerns MDA-MB-231. Description: Antiproliferative activity against human MDA-MB-231 cells assessed inhibition of cell growth incubated for 72 hrs by SRB assay. The format is functional, cell-based. The following applies: MDA-MB-231, 72 h.
Series [24] in a line: Acute toxicity in Beagle dog assessed as lethal dose at iv administration. The settings on record: in vivo. The format is organism-based, Canis lupus familiaris. The procedure, abridged: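 Acute toxicity after a single intravenous administration. […] In dogs, an approximate lethal dose range was determined.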
The test system of series [25] is 4T1. Nature of the series: Antitumor activity against mouse 4T1 cells implanted in BALB/c mouse assessed as decrease in serum IL-6 level at 5 mg/kg,iv administrated once per week for 4 weeks by ELISA. The format is functional, organism-based. The procedure, abridged: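 4T1 fat-pad model in BALB/c mice, iv 5–20 mg/kg once weekly for 4 weeks, with vehicle and naive groups; serum MMP9, TIMP-1, IL-6 and S100A9 measured by mouse ELISA kits.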

The subject of series [26] is 4T1. Description: Antitumor activity against mouse 4T1 cells implanted in BALB/c mouse assessed as decrease in lung MMP9 expression level at 5 to 20 mg/kg,iv administrated once per week for 4 weeks by western blot assay. The format is functional, organism-based. The following applies: dose 5-20 mg/kg. The procedure, abridged: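 4T1 fat-pad model in BALB/c mice, iv once weekly for 4 weeks; MMP9, MMP2 and NOD1 in spleen, lung and tumour by western blot, β-actin loading control; bands averaged over five mice per group, representative of two independent experiments.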
(In western blotting, separated proteins are transferred to a membrane and probed.)

Series [27] can be described thus: Cmax in mouse plasma implanted with mouse 4T1 cells at 5.7 mg/kg,iv measured upto 72 hrs. The format is ADME, organism-based. Also on record: dose 5.7 mg/kg, time < 72 hrs, route iv.
Series [28] is described as follows: Toxicity in BALB/c mouse injected with mouse 4T1 cells assessed as body weight loss at 5.7 mg/kg,iv administrated once per week for 4 weeks. The format is organism-based. The following applies: in vivo, 672 h.
The subject of series [29] is 4T1. Nature of the series: Antitumor activity against mouse 4T1 cells xenografted with BALB/c mouse assessed as decrease in tumor weight at 5.7 mg/kg,iv administrated once per week for 4 weeks. Format: functional, organism-based. Put shortly: (§3)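 4T1 cells injected into mammary fat pads of BALB/c mice. Dosing iv once per week for 4 weeks, saline vehicle; single-agent arms were given alone or with the peptide component (5b or 6). Endpoints were body weight, tumour volume, tumour weight, lung metastatic nodule count and lung metastasis score. Mean ± SEM, n = 10; ANOVA and Student's t test.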

The subject of series [30] is 4T1. Description: Antitumor activity against mouse 4T1 cells xenografted with BALB/c mouse assessed as reduction lung metastatic nodules at 5.7 mg/kg,iv in presence of compound 5b administrated once per week for 4 weeks. Format: functional, organism-based. Put shortly:
as §3

For series [31], the system named is 4T1. Description: Antitumor activity against mouse 4T1 cells implanted in BALB/c mouse assessed as decrease in serum TIMP-1 level at 5.7 mg/kg,iv administrated once per week for 4 weeks in presence of MDA-205 by ELISA. Format: functional, organism-based.
The subject of series [32] is 4T1. Nature of the series: Antitumor activity against mouse 4T1 cells implanted in BALB/c mouse assessed as decrease in serum IL-6 level at 5.7 mg/kg,iv administrated once per week for 4 weeks by ELISA. Format: functional, organism-based.
In series [33] the test system is 4T1. Nature of the series: Antitumor activity against mouse 4T1 cells implanted in BALB/c mouse assessed as decrease in lung MMP2 expression level at 5.7 mg/kg,iv administrated once per week for 4 weeks in presence of compound 5b by western blot assay. Format: functional, organism-based. Put shortly: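 4T1 cells injected into mammary fat pads of BALB/c mice. Saline vehicle or test article given iv once weekly for 4 weeks. Spleen, lung and tumor lysates immunoblotted for MMP2/MMP9 with β-actin as loading control. Bands averaged over five mice per group, representative of two independent experiments.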

Activity calls are given as the source filed them. No cut-off for these calls is given here.

Usually Tmax stands for the time from dosing to the highest level. As a reminder, the half-life is the time in which the quantity being followed falls by half. As a reminder, the AUC(0-t) is the area under the concentration-time curve up to a stated or last time point. Read a high AUC(0-t) as high exposure. In general, Cmax refers to the peak of the concentration-time curve. Broadly, the IC50 is the concentration at which inhibition is half-maximal. Lower therefore signals higher potency. For `CC(=O)O[C@@]12CO[C@@H]1C[C@H](O)[C@@]1(C)C(=O)[C@H](O)C3=C(C)[C@@H](OC(=O)[C@H](OC(=O)CCC(=O)NCCCC[C@H](NC(=O)CC[C@@H](NC(=O)[C@H](C)NC(=O)/C=C/c4ccc(F)cc4Cl)C(N)=O)C(=O)O)[C@@H](NC(=O)OC(C)(C)C)c4ccccc4)C[C@@](O)([C@@H](OC(=O)c4ccccc4)[C@H]21)C3(C)C`, the Tmax in [1] worked out at 1.8 min; in [11] it was 4.98 min; in [12], 30 min. The Drug metabolism entry in series [2] and in series [21] was “Metabolite_Detected” in each case. In series [3], the Drug uptake amounted to 0.79%. For the same compound, the Vd was 0.095 L/kg in [4] and 0.067 L/kg in series [5]. Further, the half-life in series [6] is 9 min. The AUC(0-t) at 24 h was determined as 5900 ng·h/mL in series [7], 6970 ng·h/mL in [8], 1590 ng·h/mL in series [9] and 6090 ng·h/mL in series [10]. Besides, the Cmax in series [13] stood at 30500 ng/mL; in [14], 34200 ng/mL; in series [15] it was 61900 ng/mL; in [16], 30800 ng/mL. Also, the result in [17], in series [25] and in series [26] was Active. For the same compound, the Activity entry in series [18] was “Non-Toxic”. Besides, the inhibition entry in series [19] is “Active”. Besides, the “inhibition (INH)” value in [20] was “Not Active”. Besides, in series [22], the Stability result is reported as “Stable”. Besides, the midpoint of inhibition in [23], the IC50, lay at 16.3 nM. For the same compound, the LD in [24] was found to be 33 mg/kg.
In series [27], `CC(=O)O[C@@]12CO[C@@H]1C[C@H](O)[C@@]1(C)C(=O)[C@H](O)C3=C(C)[C@@H](OC(=O)[C@H](O)[C@@H](NC(=O)OC(C)(C)C)c4ccccc4)C[C@@](O)([C@@H](OC(=O)c4ccccc4)[C@H]21)C3(C)C` [DOCETAXEL ANHYDROUS] had a Cmax of 8.09 µM. Further, the Activity result in series [28] is “Non-Toxic”. Moreover, the result in series [29], in series [31] and in series [32] was Active. For the same compound, the result in series [30] and in series [33] was inactive.
